TbMetRS inhib = Trypanosoma brucei MetRS inhibition | inhibition, % at 11.9 µM | actives 0.4% (n = 360,000) | purified T. brucei MetRS, ATP depletion, Kinase-Glo luminescence | AID 624268;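 active means inhibition above a per-plate cutoff of the control wells' mean inhibition plus 3 SD, cut at about 5.5% in these data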;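 further: 0% = DMSO wells median and 100% = median of wells with control inhibitor compound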
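Measured by: Kinase-Glo luciferase luminescence reporting remaining unconsumed ATP. Material: purified T. brucei MetRS enzyme. Doses: 11.9 µM compound single dose, 0.9% DMSO. Medium: HEPES buffer containing pyrophosphatase, BSA, spermine, DTT. Times: 15 min preincubation, 2 h reaction, all 25 °C. Reagent: methionine, ATP and bulk E. coli tRNA.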
sPLA2-III inh = Blocks human group III sPLA2 activity | actives 0.56% (n = 370,000) | QFRET BODIPY PC-A2 liposome hydrolysis, fluorescence | inhibition, % at 12.2 µM | Q9NZ20;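 active means inhibition above mean plus 3 SD of compounds lying within the high and low control bounds, cut at about 19% in these data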;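 further: 0% = median of test compound wells and 100% = no enzyme DMSO wells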
PLC-beta3 inh = PLC-beta3 (human) inhibition, primary screen; AID 720704; actives 0.18% (n = 370,000); Purified PLC-beta3, fluorogenic substrate, fluorescence; inhibition, % at 12.2 µM;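 further: 0% = median of compound wells on plate and 100% = full blocker control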
Target sequence (Q01970 whole entry, looked up): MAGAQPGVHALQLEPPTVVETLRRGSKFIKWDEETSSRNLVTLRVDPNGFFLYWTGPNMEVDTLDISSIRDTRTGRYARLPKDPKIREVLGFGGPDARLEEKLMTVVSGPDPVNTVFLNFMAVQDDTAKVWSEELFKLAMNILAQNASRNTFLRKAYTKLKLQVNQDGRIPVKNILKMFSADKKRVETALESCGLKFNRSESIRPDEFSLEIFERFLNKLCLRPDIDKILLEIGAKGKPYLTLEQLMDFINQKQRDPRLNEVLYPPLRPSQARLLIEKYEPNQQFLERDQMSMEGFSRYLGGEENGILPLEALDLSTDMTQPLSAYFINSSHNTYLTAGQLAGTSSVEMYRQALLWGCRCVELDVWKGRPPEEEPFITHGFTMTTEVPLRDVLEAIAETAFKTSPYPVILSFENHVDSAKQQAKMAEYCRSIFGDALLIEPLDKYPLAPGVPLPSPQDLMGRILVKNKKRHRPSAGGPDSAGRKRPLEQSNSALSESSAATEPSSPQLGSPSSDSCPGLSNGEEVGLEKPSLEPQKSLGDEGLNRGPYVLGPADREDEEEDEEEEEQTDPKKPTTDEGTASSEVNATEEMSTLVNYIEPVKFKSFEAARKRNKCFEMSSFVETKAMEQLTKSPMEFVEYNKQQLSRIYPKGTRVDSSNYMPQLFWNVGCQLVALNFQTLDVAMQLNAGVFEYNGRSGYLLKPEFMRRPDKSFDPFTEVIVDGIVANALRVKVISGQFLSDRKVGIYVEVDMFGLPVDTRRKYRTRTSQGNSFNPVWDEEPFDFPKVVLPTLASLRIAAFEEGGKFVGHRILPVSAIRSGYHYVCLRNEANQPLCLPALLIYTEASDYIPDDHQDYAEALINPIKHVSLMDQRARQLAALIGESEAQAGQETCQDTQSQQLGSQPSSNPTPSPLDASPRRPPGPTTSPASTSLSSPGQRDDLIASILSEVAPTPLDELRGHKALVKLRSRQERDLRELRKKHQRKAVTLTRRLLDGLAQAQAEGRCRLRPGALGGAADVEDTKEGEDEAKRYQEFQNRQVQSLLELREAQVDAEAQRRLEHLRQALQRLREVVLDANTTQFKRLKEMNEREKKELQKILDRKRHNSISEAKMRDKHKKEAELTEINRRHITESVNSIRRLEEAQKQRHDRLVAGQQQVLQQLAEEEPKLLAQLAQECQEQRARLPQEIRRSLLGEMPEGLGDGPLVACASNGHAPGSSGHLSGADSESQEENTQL
PLC-gamma1 inh = PLC-gamma1 (human) inhibition, primary screen | P19174 | purified PLC-gamma1, fluorogenic substrate, fluorescence | inhibition, % at 12.2 µM | actives 0.84% (n = 370,000) | AID 720700; in the data active means inhibition above about 9.5%
PLCg1 ctr = PLC-gamma1 inhibition, counter-screen for PLC-beta3 hits. purified PLC-gamma1, fluorogenic substrate, fluorescence. inhibition, % at 12.3 µM. actives 3.1% (n = 3,300). AID 743258. shares compounds with PLC-gamma1 inh; in the data active means inhibition above about 9.5%
PLCbeta3 conf = human PLC-beta3 inhibition, confirmation; AID 743261; purified PLC-beta3, fluorogenic substrate fluorescence; actives 1% (n = 3,300); shares compounds with PLC-gamma1 inh; inhibition, % at 12.3 µM
An asterisk follows results filed as active; . = no result shown. In the library only some 1.9% were active in any assay of this set; here they are far more common. Unless noted, no stated cut-off is given here; in the data, active means inhibition above about 11%; inactive means the rest.

SMILES	TbMetRS inhib	sPLA2-III inh	PLC-beta3 inh	PLC-gamma1 inh	PLCg1 ctr	PLCbeta3 conf
OCCC1CN(Cc2cccc3nonc23)CCN1Cc1ccsc1 (stereo not given)	-1	3	3	10*	1	0
CCN(CC)S(=O)(=O)c1ccc2c(c1)c(=O)c(C(=O)NCc1cccs1)cn2C	-1	-12	4	9.6*	-4	-5
CCN(C(=O)CSc1nc2c(cnn2-c2ccccc2)c(=O)[nH]1)C1CCS(=O)(=O)C1 (stereo not given)	-1	4	6	9.7*	4	4
COC(=O)C1CCCN1C(=O)COc1ccc(Br)cc1Cl (stereo not given)	0	-4	8	14*	-8	-118
COc1ccc(N2CCN(C(=O)CCCn3c(=O)[nH]c4ccsc4c3=O)CC2)cc1	2	2	1	1	.	.
COC(=O)c1cc(C(c2ccccc2O)C2CCC(C)(C)O2)n2ccccc12 (stereo not given)	.	2	-49	-31	.	.
COCC(=O)N1CCCC(CNS(=O)(=O)c2ccc(OC)cc2)C1 (stereo not given)	0	8	5	14*	-5	-6
CCN(CCNCC(O)COc1ccccc1C(C)C)c1cccc(C)c1 (stereo not given)	-1	-11	-1	17*	1	2
Nc1nc(Nc2ccccc2F)nc(NCc2ccco2)c1[N+](=O)[O-]	-1	-5	-6	13*	-2	-2
COC(=O)[C@]12C[C@H](CC(=O)N3CCN(C(=O)C4CC4)CC3)C(=O)N(CCc3ccc(OC)c(OC)c3)C1=C[C@H](C(C)C)O[C@@H]2C1CC1	.	-2	2	-2	.	.
C[C@@H]1CN([C@@H](C)CO)C(=O)CCCn2cc(nn2)CO[C@H]1CN(C)C(=O)C1CCCCC1	.	0	1	1	.	.
CC(NCC(=O)Nc1ccccc1C(=O)NC1CC1)c1ccc(S(N)(=O)=O)cc1 (stereo not given)	0	14	-4	-6	.	.
Cc1ccccc1Cn1c(=O)c2c(nc3n2CCN3Cc2ccco2)n(C)c1=O	-1	15	7	11*	-3	1
CC(C)CCNC(=O)CN1N=C(c2ccc(Cl)cc2)CCC1=O	0	1	-7	-2	.	.
O=C(NCCN1CCOCC1)c1cc(Sc2ccc(F)cc2F)nc2ccccc12	-1	8	-12	-6	.	.
Cc1cccc(C)c1Nc1ncnc2ccccc12	-1	-1	0	9.7*	-3	-1
COc1ccc(CNC(=O)CCS(=O)(=O)c2cccc3nonc23)cc1	-2	0	0	-2	.	.
COCCN1C(=O)[C@H]2C[C@@]13O[C@H](c1ccc(C(F)(F)F)cc1)N=C3C[C@H](c1ccccc1)[C@H]2C	.	0	4	-2	.	.
COc1cccc(NC(=S)N2CCCC2c2ccc(OC)c(OC)c2)c1 (stereo not given)	0	9	-2	11*	2	0
CC(Oc1ccc(Cl)cc1Cl)C(=O)Nc1cccc(O)c1 (stereo not given)	0	-6	-2	-3	.	.
C(=NOCc1ccccc1)c1ccncc1	0	1	5	10*	-1	1
CC(=O)Nc1ccc(NC(=O)C(C)OC(=O)CCN=C2NS(=O)(=O)c3ccccc32)cc1 (stereo not given)	0	7	-4	-2	.	.
CSc1ccc(C(=O)NCC2CCN(C(=O)C(=O)c3cc4ccccc4o3)CC2)cc1	.	11	-1	2	.	.
COC(=O)[C@]12C[C@H](CC(=O)NCc3cccc4ccccc34)C(=O)N(CCC3=CCCCC3)C1=C[C@H](C(C)(C)C)O[C@@H]2C	.	-16	2	0	.	.
O=C(c1ccco1)N1CCN(Cc2cc(=O)c(OCc3ccc([N+](=O)[O-])cc3)co2)CC1	0	0	4	11*	-2	-3
SMILES	TbMetRS inhib	sPLA2-III inh	PLC-beta3 inh	PLC-gamma1 inh	PLCg1 ctr	PLCbeta3 conf
Cc1ccc(-c2ccc(/C=N/NC(=S)Nc3ccccc3)o2)cc1[N+](=O)[O-]	0	8	-1	9.7*	-13	-14
Cc1cc(C)nc(SCc2nnc(SCC(=O)Nc3c(C)cccc3C)o2)n1	-1	6	8	11*	-6	-2
COc1cccc(C2(O)CCN(C(=O)C3CCC3)CC2)c1	0	6	6	12*	-1	7
COC(=O)C1=C(C)N(Cc2ccccc2C(F)(F)F)C(=NCC2CC2)NC1c1ccc(F)cc1 (stereo not given)	.	-3	3	0	.	.
N/C(=N\OC(=O)c1ccc2ccccc2c1)c1ccccn1	-1	-4	-7	-5	.	.
COc1cc(NS(=O)(=O)c2ccc(NS(=O)(=O)c3ccc(NC(C)=O)cc3)cc2)nc(OC)n1	0	-3	-5	-1	.	.
CCC(C)N(C(=O)CN1C(=O)C2CCCCN2C(=O)c2ccccc21)C(C)CC (stereo not given)	.	-2	-3	-2	.	.
CCC[C@H]1[C@@H](NS(=O)(=O)c2ccccc2[N+](=O)[O-])CC[C@@]23CCCN2C(=O)CCC[C@@H]13	.	-8	2	1	.	.
COc1ccc(CCN2CC(C(=O)N(C)CC(=O)Nc3ccc(F)c(F)c3F)CC2=O)cc1OC (stereo not given)	0	16	-1	11*	-4	-1
CC(=O)Nc1ccc(CNc2nc(NC(C)C)nc3ccsc23)cc1	0	5	-4	11*	2	-4
O=C(COC(=O)c1ccccc1C(=O)OCC(=O)NCCc1c[nH]c2ccccc12)NCCc1c[nH]c2ccccc12	0	-70	5	9.9*	9.6*	3
COc1cccc(C(=O)NCCN2CCN(c3ccc(Cl)cc3)CC2)c1	-1	-1	7	9.9*	-6	-8
Cc1ccccc1-c1cc(C(=O)NCc2ccc(OC(F)(F)F)cc2)n(CC2CC(c3cccnc3)=NO2)n1 (stereo not given)	-1	-21	1	11*	-3	-8
CC(Oc1ccc(Cl)cc1Cl)C(=O)Nc1ccc(O)cc1 (stereo not given)	0	-25	5	16*	-8	-6
CCOc1ccc(CO/N=C/c2c(C)[nH]c(=O)[nH]c2=O)cc1	-1	3	0	13*	-2	-2
Cc1ccc2nc(NC(=O)CN3C(=O)NC4(CCCCC4)C3=O)sc2c1	0	-9	0	12*	0	1
CC(C)C[C@H]1COc2c(Cl)cccc2S(=O)(=O)N1Cc1cccc(Cl)c1	.	-5	0	-1	.	.
Cc1cnn(-c2cc(N/N=C/c3ccccc3F)ncn2)c1	0	4	5	12*	-7	-3
CC12CCC(C/C1=N/O)C2(C)C (stereo not given)	0	14	-2	10*	-4	1
COc1ccc(CN(CC#Cc2ccccc2)Cc2ccccc2)c(OC)c1	.	-6	3	0	.	.
CO/N=C/c1ccc(N2CCCC2)c([N+](=O)[O-])c1	0	5	1	1	.	.
C=CCN1C(=O)[C@H](CC(=O)NCCCOCCCC)[C@@]2(C(=O)OCC)CCCC=C12	.	3	3	8	.	.
CC(C)(C)C(=O)NC1CCCCN(Cc2ccc(Cl)cc2)C1=O (stereo not given)	.	2	5	1	.	.
COCC#Cc1ccc2c(c1)O[C@H](CN(C)C(=O)c1ccccc1)[C@@H](C)CN([C@H](C)CO)S2(=O)=O	.	4	3	-1	.	.
CCCCCCCCN1C(=O)[C@@H](CC(=O)N2CCN(C(=O)C3CC3)CC2)C[C@@]2(C(=O)OC)C1=C[C@H](C1CCCC1)O[C@@H]2C	.	-7	1	1	.	.
